Assay results taken from paper PMC10655810 (Journal of Agricultural and Food Chemistry, 2023).
Blank lines part the entries; values can stand above or below the molecule they belong to.

Key:
pepsin = pepsin (Sus scrofa, UniProt P00791); test: biochemical; set-up: species or system porcine; conditions: for Proteolytic activity of pepsin (residual activity): pH 2.5
RmuAP1CD = test: Effects of chemicals; format: biochemical, Rhodotorula mucilaginosa; conditions: same test as Table 1; preincubation 37 °C, 3 h; BSA, pH 2.5
Summary of the method: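 Residual activity was then measured with 10 μg enzyme and 5 mg BSA per 1 mL at pH 2.5 for 1–1.5 h. The reaction was stopped with cold TCA (10% w/v final), centrifuged, and supernatant A280 read. Triplicate.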

BSA = conditions: cited from earlier work
[1] = BSA denatured by 10 min preincubation at pH 0.8

pepsin, sequence (P00791 60-385): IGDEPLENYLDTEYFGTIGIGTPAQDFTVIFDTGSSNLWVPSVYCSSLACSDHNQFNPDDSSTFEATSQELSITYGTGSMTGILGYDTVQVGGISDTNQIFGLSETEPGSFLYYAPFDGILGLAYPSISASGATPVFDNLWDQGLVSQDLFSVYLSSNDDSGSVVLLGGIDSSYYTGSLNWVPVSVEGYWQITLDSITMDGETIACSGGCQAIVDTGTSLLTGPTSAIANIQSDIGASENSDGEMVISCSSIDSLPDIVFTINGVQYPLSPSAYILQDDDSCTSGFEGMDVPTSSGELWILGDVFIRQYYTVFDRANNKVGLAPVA

Molecule: O=C(O)CN(CCN(CC(=O)O)CC(=O)O)CC(=O)O [EDTA, ethylenediaminetetraacetic acid]
remaining activity at 5000 µM (pepsin; pH 2.5, read-out: Proteolytic activity of pepsin (residual activity)): 95 ± 2.5% | Effect on the proteolytic activity of RmuAP1CD (in words) (RmuAP1CD): unaffected

Molecule: CCCCCCCCCCCCOS(=O)(=O)[O-].[Na+] [SDS, sodium dodecyl sulfate]
Proteolytic activity of pepsin (residual activity) (pepsin): 30 ± 4.0% | Effect on the proteolytic activity of RmuAP1CD (in words) (RmuAP1CD): moderately inhibited

Molecule: pepsin
Activity of pepsin on HCl-denatured BSA at pH 4.5 (BSA; [1]): 65% | pH of peak activity of pepsin on HCl-denatured BSA (BSA; [1]): 3.0 | Optimum pH of pepsin for BSA (BSA; native BSA, pH 1.0 to 5.5): about 1.7 | Activity of pepsin on BSA at pH 4.0, of its peak value (BSA; native BSA): 10%

Molecule: O=S(=O)(F)Cc1ccccc1 [PMSF, phenylmethylsulfonyl fluoride]
Effect on the proteolytic activity of RmuAP1CD (in words) (RmuAP1CD): unaffected

Continued, values first:

Effect on the proteolytic activity of RmuAP1CD (in words) (RmuAP1CD): drastically inhibited
Molecule: pepstatin A

Effect on the proteolytic activity of RmuAP1CD (in words) (RmuAP1CD): moderately inhibited
Molecule: Triton X-100

Proteolytic activity of pepsin (residual activity) (pepsin): 90 ± 1.0% | Effect on the proteolytic activity of RmuAP1CD (in words) (RmuAP1CD): did not influence the peptidase activity
Molecule: OCCS [β-ME, β-mercaptoethanol]
